# The source made the active and inactive calls. The rule behind the calls is not given here.
# Legend:
# Rattus norvegicus [1] = assay: Antioxidant activity in Sprague-Dawley rat brain tissue model of transient middle cerebral artery occlusion stroke model assessed as increase in superoxide dismutase levels per mg of protein at 80 mg/kg […] measured 24 hrs after reperfusion by nitroblue tetrazolium assay relative to control; type: functional
# Rattus norvegicus [2] = assay: Antioxidant activity in Sprague-Dawley rat brain tissue model of transient middle cerebral artery occlusion stroke model assessed as increase in superoxide dismutase levels per mg of protein at 380 mg/kg […] measured 24 hrs after reperfusion by nitroblue tetrazolium assay relative to control; type: functional
# Rattus norvegicus [3] = assay: Antioxidant activity in Sprague-Dawley rat brain tissue model of transient middle cerebral artery occlusion stroke model assessed as increase in glutathione peroxidase levels per mg of protein at 80 mg/kg […] measured 24 hrs after reperfusion by DTNB assay relative to control; type: functional
# [4] = Induction of nitric oxide release in potassium phosphate buffer at pH 7.4 at 0.1 mM after 45 mins by Griess assay; type: physicochemical; settings: pH 7.4, 0.75 h, 100 µM
# In short: (§1)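 Compound (0.1 mM) in PBS pH 7.4 containing 2% DMSO and 5.0 mM L-cysteine was held at 37 °C for 15–300 min. Samples were taken every 15 min up to 120 min, then every 30 min. Each sample was reacted with Griess reagent for 10 min at 37 °C and absorbance read at 540 nm. Nitrite was quantified from a nitrite standard curve. Means reported; intra-group variation <10%.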
# [5] = Induction of nitric oxide release in potassium phosphate buffer at pH 7.4 at 0.1 mM after 105 mins by Griess assay; type: physicochemical; settings: pH 7.4, 1.75 h, 100 µM; in short: as §1
# [6] = Induction of nitric oxide release in potassium phosphate buffer at pH 7.4 at 0.1 mM after 120 mins by Griess assay; type: physicochemical; settings: pH 7.4, 2 h, 100 µM; in short: as §1
# [7] = Induction of nitric oxide release in potassium phosphate buffer at pH 7.4 at 0.1 mM after 150 mins by Griess assay; type: physicochemical; settings: pH 7.4, 2.5 h, 100 µM; in short: as §1
# [8] = Induction of nitric oxide release in potassium phosphate buffer at pH 7.4 at 0.1 mM after 180 mins by Griess assay; type: physicochemical; settings: pH 7.4, 3 h, 100 µM; in short: as §1
# [9] = Induction of nitric oxide release in potassium phosphate buffer at pH 7.4 at 0.1 mM after 300 mins by Griess assay; type: physicochemical; settings: pH 7.4, 5 h, 100 µM; in short: as §1
# Liver [10] = assay: Induction of hydrogen sulfide release in rat liver homogenate at 100 uM after 60 mins by microplate reader method (reference value: 1.03 to 1.21%); type: functional, tissue-based
# In short: (§2)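 Compound was incubated at 37 °C for 0–90 min with fresh rat liver homogenate. The reaction was stopped with 1% zinc acetate and 10% trichloroacetic acid. N,N-dimethyl-p-phenylenediamine sulfate in 7.2 M HCl and FeCl3 in 1.2 M HCl were added, and absorbance was read at 670 nm after 10 min. Values were calculated against an NaHS standard curve as cumulative % conversion to H2S, n = 6.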
# [11] = Antiplatelet activity in rabbit platelet-rich plasma assessed as inhibition of ADP-induced platelet aggregation at 0.1 mM preincubated for 5 mins followed by addition of ADP measured within 5 mins by Borns turbidimetric method; type: functional; settings: Oryctolagus cuniculus
# In short: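 Rabbit carotid blood was citrated (3.8%, 9:1). PRP was obtained at 500 g for 10 min and PPP at 3000 g for 10 min. PRP was preincubated in duplicate for 5 min at 37 °C with 0.1 mM compound, plus carboxy-PTIO or BSS where indicated. ADP was then added and maximal light transmission recorded within 5 min, within 3 h of blood collection. Inhibition % was calculated versus control. Mean ± SD of three independent experiments.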
# [12] = Antiplatelet activity in rabbit platelet-rich plasma assessed as inhibition of ADP-induced platelet aggregation preincubated for 5 mins followed by addition of ADP measured within 5 mins by Borns turbidimetric method; type: functional; settings: Oryctolagus cuniculus
# In short: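 Platelet-rich plasma from citrated rabbit carotid blood was preincubated in duplicate at 37 °C for 5 min with compound at 0.1, 0.2, 0.4, 0.8 or 1.6 mM. ADP-induced aggregation was then recorded turbidimetrically, as maximal light transmission within 5 min. Inhibition was calculated versus vehicle control, and IC50 values were derived. Mean ± SD, n = 6, ANOVA/Tukey.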
# [13] = Induction of nitric oxide release in potassium phosphate buffer at pH 7.4 at 0.1 mM after 15 mins by Griess assay; type: physicochemical; settings: pH 7.4, 0.25 h, 100 µM; in short: as §1
# Liver [14] = assay: Induction of hydrogen sulfide release in rat liver homogenate at 100 uM after 15 mins by microplate reader method (reference value: 1.03 to 1.21%); type: functional, tissue-based; in short: as §2
# Rattus norvegicus [15] = assay: Neuroprotective activity in Sprague-Dawley rat model of transient middle cerebral artery occlusion stroke model assessed as neurological deficit at 80 mg/kg administered via oral gavage for 7 days after ischemia onset measured 24 hrs after middle cerebral artery occlusion by Longa's method; type: functional, organism-based; settings: in the assay text read “before ischemia onset” for “after ischemia onset”
# In short: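 Male SD rats (280–320 g) received daily gavage for 7 days, with 0.5% CMC-Na as vehicle. Two hours after the last dose they underwent 2 h MCAO with reperfusion under chloral hydrate anesthesia; core temperature was held at 37 °C. Neurological deficit was scored blinded by Longa's method 24 h after reperfusion, between 10 and 11 a.m. Kruskal–Wallis test followed by Mann–Whitney U test.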
# Rattus norvegicus [16] = assay: Neuroprotective activity in Sprague-Dawley rat model of transient middle cerebral artery occlusion stroke model assessed as reduction in infarct size at 380 mg/kg administered via oral gavage for 7 days […] measured 24 hrs after middle cerebral artery occlusion by TTC assay; type: functional, organism-based
# In short: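 Male SD rats (280–320 g), n=12/group, dosed by gavage in 0.5% CMC-Na daily for seven days; 2 h after last dose, anesthetized (chloral hydrate 300 mg/kg ip) and subjected to 2 h intraluminal MCAO then reperfusion. At 24 h post-reperfusion, brains (n=6) cut coronally at 2 mm, stained 2% TTC 30 min 37 °C, formalin-fixed; infarct area expressed as percent of whole brain; mean SD, ANOVA/Tukey.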
# Rattus norvegicus [17] = assay: Neuroprotective activity in Sprague-Dawley rat model of transient middle cerebral artery occlusion stroke model assessed as reduction in brain water content at 380 mg/kg administered via oral gavage for 7 days after ischemia onset measured 24 hrs after middle cerebral artery occlusion; type: functional, organism-based; settings: in the assay text read “before ischemia onset” for “after ischemia onset”
# In short: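 Male SD rats were gavaged daily for 7 days, with 0.5% CMC-Na as vehicle, then underwent 2 h MCAO with reperfusion. At 24 h after reperfusion the ischemic hemisphere was weighed wet, dried at 100 °C for 24 h and reweighed. Water content was calculated as (wet − dry)/wet × 100%. Mean ± SD, n = 6, ANOVA/Tukey.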
# Rattus norvegicus [18] = assay: (§3) Antioxidant activity in Sprague-Dawley rat brain tissue model of transient middle cerebral artery occlusion stroke model assessed as malondialdehyde levels per mg of protein at 80 mg/kg administered via oral gavage for 7 days after ischemia onset measured 24 hrs after reperfusion (reference value: 1.46 nmol); type: functional; settings: in the assay text read “before ischemia onset” for “after ischemia onset”
# In short: (§4)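 Male SD rats (280–320 g; n = 12 per group) were gavaged daily for 7 days, with 0.5% CMC-Na as vehicle. Two hours after the last dose they were anesthetized with chloral hydrate (300 mg/kg ip) and underwent 2 h MCAO followed by reperfusion. Brains were taken 24 h after reperfusion, rinsed in cold saline and stored at −70 °C. Protein was quantified, then GSH, SOD, GSH-Px and MDA were measured by kits. Mean ± SD, n = 6, ANOVA/Tukey.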
# Rattus norvegicus [19] = assay: as §3, with “380” for “80”; type: functional; settings: in the assay text read “before ischemia onset” for “after ischemia onset”; in short: as §4
smiles,measurement,setting,value
CCCCC(OC(=O)CN1CCN(CCCCCOc2ccc(-c3cc(=S)ss3)cc2)CC1)c1ccccc1C(=O)Oc1ccc(/C=C/C(=O)OCCO[N+](=O)[O-])cc1OC (racemic),Activity,Rattus norvegicus [1],23.07%
same,Activity,Rattus norvegicus [2],32.02%
same,Activity,Rattus norvegicus [3],29.57%
same,Activity,[4],6.89 µM
same,Activity,[5],9.63 µM
same,Activity,[6],10.09 µM
same,Activity,[7],10.23 µM
same,Activity,[8],10.3 µM
same,Activity,[9],10.57 µM
same,Activity,Liver [10],4.25%
same,inhibition at 100 µM,[11],41%
same,IC50,[12],140 µM
same,Activity,[13],3.16 µM
same,Activity,Liver [14],2.83%
same,Activity,Rattus norvegicus [15],inactive
same,Activity,Rattus norvegicus [16],Active
same,Activity,Rattus norvegicus [17],Active
same,Activity,Rattus norvegicus [18],1.07 nmol
same,Activity,Rattus norvegicus [19],0.86 nmol
